Most compounds without a hit are left out; they make up all but 5.8% or so of the library.
FAK blocker: blocks human focal adhesion kinase activity; biochemical FAK kinase activity assay; inhibition, %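 (tested at 7 µM)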; 97,000 compounds, 0.84% hits; AID 727; in the data active = inhibition above about 19%;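 note: 0% = DMSO and 100% = reference compound high control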
PLK1 PBD inh: inhibitors of human Plk1 polo box domain binding; inhibition, %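 (tested at about 20 µM)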; P53350; Plk1 PBD phosphopeptide binding, fluorescence polarization; 97,000 compounds, 0.13% hits; in the data active = inhibition above about 34%, passing the limit was not always enough
Target sequence (P53350 whole entry, looked up, the tested form may be a part): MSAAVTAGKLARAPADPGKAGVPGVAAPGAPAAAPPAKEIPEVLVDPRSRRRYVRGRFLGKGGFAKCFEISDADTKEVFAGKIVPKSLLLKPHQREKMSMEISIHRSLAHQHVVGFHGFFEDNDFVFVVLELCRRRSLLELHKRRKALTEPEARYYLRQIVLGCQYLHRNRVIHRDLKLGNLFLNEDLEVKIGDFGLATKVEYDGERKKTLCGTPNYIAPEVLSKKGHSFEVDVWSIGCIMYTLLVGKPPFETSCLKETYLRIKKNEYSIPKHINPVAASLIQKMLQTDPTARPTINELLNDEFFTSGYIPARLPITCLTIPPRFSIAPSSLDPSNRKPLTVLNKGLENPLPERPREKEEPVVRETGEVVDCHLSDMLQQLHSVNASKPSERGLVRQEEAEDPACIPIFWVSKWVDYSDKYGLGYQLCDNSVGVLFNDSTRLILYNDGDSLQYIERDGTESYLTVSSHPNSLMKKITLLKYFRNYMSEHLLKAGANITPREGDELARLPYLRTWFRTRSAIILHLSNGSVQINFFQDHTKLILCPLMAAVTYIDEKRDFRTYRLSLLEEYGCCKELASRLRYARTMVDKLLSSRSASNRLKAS
PLK1 kinase inh: blocks human PLK1 kinase activity | P53350 | recombinant PLK1 kinase, TR-FRET peptide phosphorylation | inhibition, % at 10 µM | 97,000 compounds, 0.53% hits;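 active = inhibition of 50% or more in the single-concentration screen; inactive = inhibition below 50%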;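 note: 0% = DMSO max control and 100% = H-89 dihydrochloride min control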
HIV Rev-RRE inh: disrupts HIV-1 Rev binding to RRE RNA; P05866; Rev peptide-RRE RNA binding, FRET; inhibition, % at 8 µM; 97,000 compounds, 0.79% hits; AID 704;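 active = inhibition above the screen-wide mean plus 3 SD, cut at about 35% in these data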;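 note: 0% = median DMSO wells and 100% = median Neomycin B control wells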
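Test system: Cy5-tagged RRE RNA duplex with fluorescein-tagged Rev peptide | Read-out: % inhibition of FRET ratio versus controls | Probe or stimulus: Labelled Rev peptide | Incubation: 5 min RNA-compound premix plus 15 min binding step, 25 °C | Technique: FRET fluorescence readout | Benchmarks: DMSO low control, neomycin B high control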
Pyk2 oligo antag: antagonists of human Pyk2 oligomerization; 99,000 compounds, 0.83% hits; AID 1347419; Q293 cells, Pyk2 FERM NanoBiT luminescence; active compounds read low; z-score (the deposit names both 25 µM and 10 µM);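 active = Z-score of -3 or lower, scaled per plate to the spread of control and sample wells; inactive = z-score above -3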;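 note: negative z-score means lost luminescence so less FERM oligomerization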
Cav3 T inh: inhibitors of human Cav3.2 T-type calcium channel; O95180; Cav3.2-expressing cells, Fluo-4 calcium fluorescence FDSS; active compounds read low; B-score at 10 µM; 100,000 compounds, 4% hits; AID 449739;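 active = single-dose well whose peak fluorescence ratio is a statistical outlier from its plate by either plate-standardised score or position-corrected B-score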
Numbers without * were called inactive; . = not tested or not shown; [ ] = remark or other dose.

SMILES	FAK blocker	PLK1 PBD inh	PLK1 kinase inh	HIV Rev-RRE inh	Pyk2 oligo antag	Cav3 T inh
CC1=C(C(=O)Nc2ccccc2)C(c2ccc(O)cc2)N2C(=O)CSC2=N1 (stereo unspecified)	-2.0	2.0	-9.3	10.7	-0.95	-2.43
COc1ccc(OCc2nc(C#N)c(N3CCN(c4ccc(OC)cc4)CC3)o2)cc1	-0.2	-5.3	-0.8	-1.3	.	-4.48*
N#Cc1nc(COc2ccccc2F)oc1N1CCCCCC1	-0.1	5.3	-8.3	15.7	-1.49	-5.93*
C=CCc1ccc(OCC(O)CN2CCC(Cc3ccccc3)CC2)c(OC)c1 (stereo unspecified)	2.8	-6.8	-2.7	21.0	0.49	-4.03*
CCOc1ccc(NC(=O)C2CCCN(S(=O)(=O)c3cccc4nsnc34)C2)cc1 (stereo unspecified)	-1.6	-15.0	1.1	8.3	-0.57	0.386
C=C(C)CSc1nncn1/N=C/c1ccc(OC)cc1	1.7	-13.0	-10.2	11.8	0.91	-6.04*
COc1ccc(F)cc1CN1CCN(c2cc(C)nc3c4c(C)cc(C)nc4nn23)CC1	1.6	-12.0	-4.9	7.9	.	-7.75*
Cc1ccc(N2C(=O)c3cccc4c(N5CCN(C)CC5)ccc(c34)C2=O)c2cccnc12	2.6	2.8	-21.1	110.1*[fluorescence artefact?]	.	-4.31*
Cc1cc(NC(=O)CCNS(=O)(=O)c2cc(Br)cnc2N)ccc1Br	2.5	-23.7	1.5	17.9	-0.18	-5*
C(=N\c1nccs1)/Nc1nccs1	9.7	7.8	27.6	6.6	0.65	-0.341
N#CC1=C(N)Oc2ccc3ccc(O)cc3c2C1c1cccnc1 (stereo unspecified)	7.5	-9.8	-4.9	4.6	-3.2*	1.15
CCOc1ccccc1CNC(=O)c1cc2oc3ccccc3c2n1CC	-0.3	-15.6	14.4	17.4	-2	-5.04*
CC1CN=C(N(C(=O)Nc2ccccc2)c2ccc(S(=O)(=O)N3CCOCC3)cc2)S1 (stereo unspecified)	1.3	9.4	-1.0	1.3	1.55	-3.13
CCOC(=O)c1ccccc1NC(=O)CSc1nnc(COc2ccccc2)n1CC	3.1	-14.0	-11.1	6.4	-0.47	-5.66*
Fc1ccc(OCc2nnc(SCCN3CCOCC3)o2)cc1	-1.1	9.7	-5.2	-1.8	-0.08	0.538
CCOc1cc(-c2cc(-c3ccc(C)cc3)nc(N)c2C#N)ccc1O	0.8	-30.5	-4.2	38.9*	-3.77*	0.545
CCN1CCCC1CNC(=O)c1cc2c(C)nc3ccccc3c2o1 (stereo unspecified)	7.6	13.1	-2.3	5.2	1.22	-0.00719
CCOC(=O)Cn1c(S(=O)(=O)Cc2ccccc2)nc2ccccc21	-0.7	-3.6	-14.0	3.6	.	0.819
CCOC(=O)CSc1nc(N)c(C(=O)Nc2ccc(N(C)C)cc2)s1	2.7	-25.5	-7.7	-1.4	-0.12	1.26
CSc1cc(-c2ccc(Cl)cc2)c(C(=O)N2CCCC2)s1	-4.0	-15.7	-3.1	10.5	-1.01	-4.39*
CCOC(=O)CN1C(=O)C(Sc2n[nH]c(-c3ccc(C)cc3)n2)CCc2ccccc21 (stereo unspecified)	3.0	-6.5	-9.6	14.1	-1.52	-3.46*
CCOC(=O)c1sc(SCc2ccccc2)c2c1CC(C)(C)CC2=O	.	.	.	.	.	-1.17
CCOC(=O)c1cccc(NC(=O)CSc2nnc(COc3ccccc3)n2CC)c1	-3.6	-2.1	-15.6	8.2	0.44	-6.09*
COC(=O)c1ccc(N2CCCCC2)c(NS(=O)(=O)c2ccc(C)cc2)c1	1.2	-5.2	-6.4	12.6	-1.55	-3.75*
CN(C(=O)c1cccc(Nc2ccc(-c3ccc4c(c3)OCCO4)nn2)c1)C1CCCCC1	3.1	-10.3	-5.4	10.4	-3.59*	-3.76*
SMILES	FAK blocker	PLK1 PBD inh	PLK1 kinase inh	HIV Rev-RRE inh	Pyk2 oligo antag	Cav3 T inh
O=C(NCCc1ccc(F)cc1)c1cccs1	2.7	10.6	-11.5	-0.1	-0.44	0.917
CCOc1ccc(Cl)cc1S(=O)(=O)N1CCN(c2ccc(C)c(C)c2)CC1	-1.2	-0.7	-12.6	8.3	-2.86	-5.41
c1csc(C(c2nnnn2C2CCCC2)N2CCCC3(CCCCC3)C2)c1 (stereo unspecified)	0.0	-14.6	-14.2	14.8	0.55	-5.67*
COc1cccc(OCC(O)CN2CCC(Cc3ccccc3)CC2)c1 (stereo unspecified)	-0.7	20.4	-0.1	1.9	0.5	-4.22*
Cc1cc(C)c2c(=O)[nH]c(SCC(=O)Nc3ccccc3)nc2n1	-2.3	4.8	52.3*	4.5	-0.55	1.02
CCOc1ccc2nc(NS(=O)(=O)Cc3ccccc3)sc2c1	-1.2	-10.9	-3.7	0.2	0.13	-1.93
CN(C(=S)NC(=O)CCCOc1ccc(Cl)cc1Cl)c1ccccc1	1.1	11.3	-8.9	-2.9	0.05	-3.66*
CN(C)S(=O)(=O)c1ccc(Nc2ccc(-c3ccc4c(c3)OCCO4)nn2)cc1	2.3	-1.6	-17.4	0.9	-2.09	0.0545
Cc1ccc(CO/N=C\Cc2snc(Sc3ncc(C(F)(F)F)cc3Cl)c2C#N)cc1	0.1	-12.0	-4.1	59.6*	-0.31	-1.83
O=C(Nc1nnc(-c2cccs2)o1)c1cccc(C(F)(F)F)c1	-3.2	12.4	60.7*	6.7	.	.
COc1cccc(C2=CC(c3ccccc3)n3nnnc3N2)c1 (stereo unspecified)	1.8	22.8	-3.0	12.5	0.94	.
COc1cccc(C2=NOC(C(=O)Nc3ccccc3SC)C2)c1 (stereo unspecified)	-0.2	7.3	-13.2	12.5	-2.2	-0.388
Cc1cc(C)c2nc(SCC(=O)NCCN3C(=O)CSC3=O)cc(C)c2c1	.	.	.	.	-0.1	.
COc1ccc(N(C(=O)c2ccn[nH]2)C(C(=O)NC(C)(C)C)c2ccc(F)cc2)cc1 (stereo unspecified)	1.3	10.8	-9.5	3.4	-0.61	-1.62
O=P(COc1ccccc1)(c1ccccc1)c1ccccc1	-4.0	-12.8	-9.2	0.7	-0.37	-0.972
CC(C)(C)NS(=O)(=O)c1cccc2nsnc12	5.1	22.7	-11.7	9.6	.	0.049
COc1ccc(COC[C@H](C)[C@H](O)[C@@H](C)[C@H]2OC(=O)[C@@H]2C)cc1	.	.	.	.	.	-0.878
CC(C)OCCCN1C(=O)c2[nH]nc(-c3ccccc3O)c2C1c1cccc(Cl)c1 (stereo unspecified)	2.4	-15.1	-1.4	0.5	-3.23*	0.889
O=C(CSc1nc2ccccc2s1)NCCOc1ccc(Cl)cc1	2.1	-14.9	-12.6	8.0	1.33	-6.19*
